According to ChEMBL document CHEMBL1133674, “A peptide prodrug approach for improving bisphosphonate oral absorption” (J Med Chem, 2000):
Residues, ends and D or L forms follow the SMILES beside them.

Columns and labels:
[1] = (§1) Basolateral to apical fluxes across Caco-2 cell monolayers at 37 degree celsius was studied.; format: ADME, organism-based; details: human, read-out: Permeability
Method in brief: (§2)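 Caco-2 monolayers (passage 46-48) grown on collagen-coated polycarbonate Transwell filters, 21-25 days after seeding at 80 000 cells/cm2; TEER checked the day before. Transport run in HBSS with 25 mM Hepes, pH 7.4, at 37 °C with stirring. Receiver sampled at intervals up to 4 h, radioactivity counted by scintillation. Papp = dQ/dt·1/(AC0), computed separately for bisphosphonate and Pro-Phe parts; mean ± SD.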

[2] = Apical to basolateral fluxes across Caco-2 cell monolayers at 37 degree celsius was studied.; format: ADME, organism-based; details: human, read-out: Permeability; method in brief: as §2
[3] = Inhibition of HAP dissolution was determined in […] at 0.24 mM concentration *: p<0.05; design: scale not given: the % may be the effect or the level left; details: 240 µM
Method in brief: (§3)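 Hydroxyapatite tablets (300 mg, 10 mm), wax-coated so that one face is exposed, were stirred overnight at 37 °C in drug solution (240 or 48 µM in Tris, pH 7.4). They were then moved to acetate buffer, pH 5, at 37 °C. Dissolved calcium was read by atomic absorption at timed points, with the medium replenished after each sample.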

[4] = Inhibition of HAP formation, by the compound (1.0 mM) absorbed, was obtained in vitro studies.*: p<0.05; details: 1000 µM
Method in brief: (§4)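 HAP precipitation was run with calcium 3.87 mM and phosphate 2.32 mM (Ca/PO4 1.67) in 0.05 M Tris, pH 7.4. Compound (0.1 or 1 mM) was dissolved in the phosphate solution. After 24 h incubation, filtrate calcium was measured by atomic absorption spectroscopy.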

[5] = Bioavailability by the ratios of 14C p.o. /14C i.v. accumulated in urine at 24 hr (dose 10 mg/kg p.o.); format: ADME, organism-based; details: eutheria, in vivo, po
Method in brief: (§5)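 Male Sabra rats, housed in metabolic cages, fasted overnight, dosed by stomach tube at 10 mg/kg bisphosphonate equivalent (n = 6). A 1 mg/kg iv jugular-cannula group served as reference. 14C in tibia or urine measured at 24 h by sample-oxidizer combustion and scintillation counting. F = (amount po × Div)/(amount iv × Dpo) × 100.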

[6] = Inhibition of HAP formation, by the compound (0.1 mM) absorbed, was obtained in vitro studies.*: p<0.05; details: 100 µM; method in brief: as §4
[7] = (§6) Inhibition of HAP dissolution was determined […] at 0.048 mM concentration *: p<0.05; design: scale not given: the % may be the effect or the level left; details: 48 µM; method in brief: as §3
[8] = Bioavailability by the ratios of 14C p.o. /14C i.v. accumulated in bone at 24 hr (dose 10 mg/kg p.o.); format: ADME, organism-based, Bone element; details: eutheria, in vivo, po; method in brief: as §5
Homo sapiens = organism: Homo sapiens; assay: as §1; format: ADME, organism-based; method in brief: as §2
[9] = as §6; details: 48 µM; method in brief: as §3
[10] = Inhibition of HAP dissolution was determined […] at 0.24 mM concentration *: p<0.05; details: 240 µM; method in brief: as §3

Papp B→A [1] [×10⁻⁶ cm/s]	Papp A→B [2] [×10⁻⁶ cm/s]	Control [3] [%]	Initial concentration [4] [%]	Bioavailability [5] [%]	Initial concentration [6] [%]	Control [7] [%]	Bioavailability [8] [%]	Permeability (Homo sapiens) [×10⁻⁶ cm/s]	Inhibition [9] [%]	Inhibition [10] [%]	Structure (SMILES)
0.04	0.05	55.7	46.9	1.74	63.8	79.4	0.44	–	–	–	NCCC(O)(P(=O)(O)O)P(=O)(O)O [PAMIDRONIC ACID]
–	0.23	–	–	3.1	–	–	1.74	0.16	–	–	O=C(N[C@@H](Cc1ccccc1)C(=O)NCCCC(O)(P(=O)(O)O)P(=O)(O)O)[C@@H]1CCCN1 (stereo in doubt; form 1)
–	0.5	–	–	–	–	–	–	0.41	–	–	O=C(N[C@@H](Cc1ccccc1)C(=O)NCCC(O)(P(=O)(O)O)P(=O)(O)O)[C@@H]1CCCN1 (stereo in doubt; form 1)
–	0.11	–	40.5	3.17	83.8	–	1.65	0.09	79.4	59.1	O=C(N[C@@H](Cc1ccccc1)C(=O)NCCC(O)(P(=O)(O)O)P(=O)(O)O)[C@@H]1CCCN1 (stereo in doubt; form 2)
–	1.03	–	–	–	–	–	–	0.55	–	–	O=C(N[C@@H](Cc1ccccc1)C(=O)NCCCC(O)(P(=O)(O)O)P(=O)(O)O)[C@@H]1CCCN1 (stereo in doubt; form 2)
1.14	2.29	–	–	–	–	–	–	–	–	–	O=C(O)[C@H](Cc1ccccc1)NC(=O)[C@@H]1CCCN1 (H-Pro-Phe-OH)
0.22	0.26	–	–	–	–	–	–	–	–	–	OC[C@@H](O)[C@@H](O)[C@H](O)[C@H](O)CO [MANNITOL]
